Measurements published in ChEMBL document CHEMBL1155262, “A new class of anticonvulsants possessing 6 Hz activity: 3,4-dialkyloxy thiophene bishydrazones” (Eur J Med Chem, 2009).
Activity calls are given as the source filed them. No cut-off for these calls is given here.

How the values were obtained:
Mus musculus [1] = assay: Anticonvulsant activity in mouse CF1 albino assessed as inhibition of minimal electric shock-induced seizure at 60 mg/kg, ip after 2 hrs; type: functional, organism-based; set-up: dose 60 mg/kg
Summary of the method: (§1)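 6 Hz psychomotor seizure model in male CF-1 albino mice dosed i.p. Four mice per time point (0.25, 0.5, 1, 2, 4 h) received corneal-electrode current of 32 mA for 3 s. Untreated mice show a minimal clonic phase followed by stereotyped automatistic behaviour. Results given as number protected out of 4.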

Mus musculus [2] = assay: Anticonvulsant activity in mouse CF1 albino assessed as inhibition of minimal electric shock-induced seizure at 100 mg/kg, ip after 4 hrs; type: functional, organism-based; set-up: dose 100 mg/kg; summary of the method: as §1
Mus musculus [3] = assay: Anticonvulsant activity in mouse CF1 albino assessed as inhibition of minimal electric shock-induced seizure at 60 mg/kg, ip after 0.25 hrs; type: functional, organism-based; set-up: dose 60 mg/kg; summary of the method: as §1
Mus musculus [4] = assay: Anticonvulsant activity in mouse CF1 albino assessed as inhibition of minimal electric shock-induced seizure at 60 mg/kg, ip after 1 hr; type: functional, organism-based; set-up: dose 60 mg/kg; summary of the method: as §1
Mus musculus [5] = assay: Anticonvulsant activity in mouse CF1 albino assessed as inhibition of minimal electric shock-induced seizure at 60 mg/kg, ip after 0.5 hrs; type: functional, organism-based; set-up: dose 60 mg/kg; summary of the method: as §1
Mus musculus [6] = assay: Anticonvulsant activity in mouse CF1 albino assessed as inhibition of minimal electric shock-induced seizure at 60 mg/kg, ip after 4 hrs; type: functional, organism-based; set-up: dose 60 mg/kg; summary of the method: as §1
Mus musculus [7] = assay: Anticonvulsant activity in mouse CF1 albino assessed as inhibition of minimal electric shock-induced seizure at 100 mg/kg, ip after 0.25 hrs; type: functional, organism-based; set-up: dose 100 mg/kg; summary of the method: as §1
Mus musculus [8] = assay: Anticonvulsant activity in mouse CF1 albino assessed as inhibition of minimal electric shock-induced seizure at 100 mg/kg, ip after 0.5 hrs; type: functional, organism-based; set-up: dose 100 mg/kg; summary of the method: as §1
Mus musculus [9] = assay: Anticonvulsant activity in mouse CF1 albino assessed as inhibition of minimal electric shock-induced seizure at 100 mg/kg, ip after 1 hr; type: functional, organism-based; set-up: dose 100 mg/kg; summary of the method: as §1
Mus musculus [10] = assay: Anticonvulsant activity in mouse CF1 albino assessed as inhibition of minimal electric shock-induced seizure at 30 mg/kg, ip after 4 hrs; type: functional, organism-based; set-up: dose 30 mg/kg; summary of the method: as §1
Mus musculus [11] = assay: Anticonvulsant activity in mouse CF1 albino assessed as inhibition of subcutaneous metrazole-induced seizure at 300 mg/kg, ip after 4 hrs; type: functional, organism-based; set-up: dose 300 mg/kg
Mus musculus [12] = assay: Anticonvulsant activity in mouse CF1 albino assessed as inhibition of minimal electric shock-induced seizure at 30 mg/kg, ip after 2 hrs; type: functional, organism-based; set-up: dose 30 mg/kg; summary of the method: as §1
Mus musculus [13] = assay: Anticonvulsant activity in mouse CF1 albino assessed as inhibition of maximal electric shock-induced seizure at 300 mg/kg, ip after 4 hrs; type: functional, organism-based; set-up: dose 300 mg/kg
Summary of the method: (§2)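 Male CF-1 albino mice (18–25 g); compound suspended in 0.5% methyl cellulose/water or PEG 200, given i.p. at 30, 100 and 300 mg/kg (0.01 mL/g). Tested 0.5 or 4 h after dosing. Protection = abolition of hind limb tonic extensor component of MES seizure.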

Mus musculus [14] = assay: Neurotoxicity against mouse CF1 albino assessed as minimal motor impairment at 300 mg/kg, ip after 0.5 hrs by rotord test; type: toxicity, organism-based; set-up: dose 300 mg/kg, route intraperitoneal; conditions: in vivo
Summary of the method: (§3)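 Rotorod minimal motor impairment in male CF-1 albino mice (18–25 g) after i.p. dosing at 30, 100 or 300 mg/kg in 0.5% methyl cellulose/water or PEG 200. Mice placed on a rod rotating at 6 rpm at 0.5 or 4 h. Value is minimum dose causing impairment in at least one mouse.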

Mus musculus [15] = assay: Anticonvulsant activity in ip dosed mouse CF1 albino assessed as inhibition of maximal electric shock-induced seizure after 0.5 hrs; type: functional; summary of the method: as §2
Mus musculus [16] = assay: Neurotoxicity against mouse CF1 albino assessed as minimal motor impairment at 300 mg/kg, ip after 4 hrs by rotord test; type: toxicity, organism-based; set-up: dose 300 mg/kg, route intraperitoneal; conditions: in vivo; summary of the method: as §3
Mus musculus [17] = assay: Anticonvulsant activity in mouse CF1 albino assessed as inhibition of subcutaneous metrazole-induced seizure at 300 mg/kg, ip after 0.5 hrs; type: functional, organism-based; set-up: dose 300 mg/kg

With `CCCCCCCOc1c(C(=O)N/N=C/c2ccc([N+](=O)[O-])cc2)sc(C(=O)N/N=C/c2ccc([N+](=O)[O-])cc2)c1OCCCCCCC` as the compound, how does the Activity (Mus musculus [1]) read?
Its Activity is “inactive”.

What about the Activity (Mus musculus [2]) of the same compound?
Its Activity is “inactive”.

And the Activity (Mus musculus [3])?
The Activity was “inactive”.

What about the Activity (Mus musculus [4]) of the same compound?
The Activity was “inactive”.

And the Activity (Mus musculus [5])?
Its Activity is “inactive”.

What about the Activity (Mus musculus [6]) of the same compound?
The Activity was “inactive”.

What about the Activity (Mus musculus [7]) of the same compound?
The Activity was “inactive”.

And the Activity (Mus musculus [8])?
The Activity was “Active”.

What about the Activity (Mus musculus [9]) of the same compound?
Its Activity is “inactive”.

For `C/C(=N\NC(=O)c1sc(C(=O)N/N=C(\C)c2cccs2)c2c1OCCO2)c1cccs1`, which Activity (Mus musculus [10]) is on record?
The Activity was “inactive”.

And the Activity (Mus musculus [2])?
Its Activity is “inactive”.

What about the Activity (Mus musculus [11]) of the same compound?
The Activity was “inactive”.

What about the Activity (Mus musculus [12]) of the same compound?
The Activity was “inactive”.

What about the Activity (Mus musculus [13]) of the same compound?
Its Activity is “inactive”.

And the Activity (Mus musculus [14])?
Its Activity is “Not Active”.

What about the Activity (Mus musculus [15]) of the same compound?
Its Activity is 300 mg/kg.

What about the Activity (Mus musculus [16]) of the same compound?
The Activity was “Not Active”.

And the Activity (Mus musculus [17])?
The Activity was “inactive”.
